Results: ChEMBL document CHEMBL1127531, “Selective type IV phosphodiesterase inhibitors as antiasthmatic agents. The syntheses and biological activities of 3-(cyclopentyloxy)-4-methoxybenzamides and analogues” (J Med Chem, 1994)

How the values were obtained:
Phosphodiesterase 4A = target: T1, Phosphodiesterase 4A (Sus scrofa, UniProt O77823); test: Inhibitory potency against pig aortic PDE IV
T1 sequence (O77823 whole entry): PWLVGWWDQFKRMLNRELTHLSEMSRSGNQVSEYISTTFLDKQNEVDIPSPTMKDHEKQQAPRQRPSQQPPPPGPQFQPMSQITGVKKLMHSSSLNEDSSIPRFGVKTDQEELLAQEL
Outline: (§1)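 Pig aortic PDE isozymes were separated by DEAE-trisacryl anion-exchange chromatography. PDE III was assayed in the presence of rolipram (10 µM) and PDE IV in the presence of siguazodan (10 µM) to exclude cross-contamination.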

Cavia porcellus [1] = test: In vivo bronchodilator effect on histamine-induced bronchospasm in anaesthetized guinea pigs at 100 ug intravenous dose; type: functional
Cavia porcellus [2] = organism: Cavia porcellus; test: Inhibition of superoxide O2-generation from guinea pig peritoneal eosinophils; type: functional
Outline: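 Guinea pig peritoneal eosinophils (10^6/well) were incubated for 45 min at 37 °C in HBSS with p-iodonitrotetrazolium violet (0.5 mg/mL). Superoxide was measured as SOD-inhibitable dye reduction: cells were pelleted and dissolved overnight at room temperature in DMSO/0.6 M HCl, and absorbance was read at 492 nm.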

[3] = Inhibitory potency against pig aortic PDE III.; design: species or system Sus scrofa; outline: as §1
Phosphodiesterase 4 [4] = target: T2, Phosphodiesterase 4 (Homo sapiens, UniProt P27815+Q08499+Q07343+Q08493); test: Inhibition of guinea pig PDE IV; type: protein assay, Cavia porcellus; details: target entry is the homologue from another species
Phosphodiesterase 4 [5] = target: T2, Phosphodiesterase 4; test: Inhibition of solubilized eosinophil PDE IV; type: protein assay, Cavia porcellus
[6] = target: Phosphodiesterase 1 (Sus scrofa); test: Inhibitory potency against pig aortic PDE I.
Cavia porcellus [7] = test: In vivo bronchodilator effect on histamine-induced bronchospasm in anaesthetized guinea pigs at 20 ug intravenous dose; type: functional
Cavia porcellus [8] = test: In vivo bronchodilator effect on histamine-induced bronchospasm in anaesthetized guinea pigs at 200 ug intravenous dose; type: functional
Cavia porcellus [9] = test: In vivo bronchodilator effect on histamine-induced bronchospasm in anaesthetized guinea pigs at 10 ug intravenous dose; type: functional
Cavia porcellus [10] = test: In vivo bronchodilator effect on histamine-induced bronchospasm in anaesthetized guinea pigs at 50 ug intravenous dose; type: functional

| SMILES | IC50 (Phosphodiesterase 4A) [µM] | IC50 [3] [µM] | further results |
| --- | --- | --- | --- |
| COc1ccc(C(=O)Oc2c(Cl)cccc2Cl)cc1OC1CCCC1 | > 1000 |  |  |
| COc1ccc(C(=O)Nc2ccccc2Cl)cc1OC1CCCC1 | 0.19 | > 200 | Duration (Cavia porcellus [1]): 27 min; Reduction (Cavia porcellus [1]): 43%; IC50 (Cavia porcellus [2]): 0.45 µM; IC50 (Phosphodiesterase 4 [4]): 0.186 µM; IC50 (Phosphodiesterase 4 [5]): 0.051 µM; IC50 [6]: > 200 µM |
| COc1ccc(C(=O)NCc2ccccc2Cl)cc1OC1CCCC1 | > 1000 |  |  |
| COc1ccc(C(=O)Nc2c(C)cccc2Cl)cc1OC1CCCC1 | 0.1 | > 1000 | IC50 [6]: > 1000 µM |
| COc1ccc(C(=O)Nc2c(C)cccc2C)cc1OC1CCCC1 | 0.1 | > 200 | Duration (Cavia porcellus [1]): 16 min; Reduction (Cavia porcellus [1]): 24%; IC50 (Cavia porcellus [2]): 0.17 µM; IC50 (Phosphodiesterase 4 [4]): 0.106 µM; IC50 (Phosphodiesterase 4 [5]): 0.065 µM |
| COc1ccc(C(=O)Nc2ccncc2Cl)cc1OC1CCCC1 | 0.016 |  | Reduction (Cavia porcellus [7]): 26%; IC50 (Cavia porcellus [2]): 0.03 µM; Duration (Cavia porcellus [8]): 15 min; IC50 (Phosphodiesterase 4 [4]): 0.016 µM; IC50 (Phosphodiesterase 4 [5]): 0.002 µM |
| COc1ccc(C(=O)Nc2ncccc2C)cc1OC1CCCC1 | 3.1 |  |  |
| COc1ccc(C(=O)Nc2ccccn2)cc1OC1CCCC1 | 1 |  |  |
| COc1ccc(C(=O)Nc2ccccc2Cl)cc1OC(=O)c1ccccc1 | > 1000 |  |  |
| COc1ccc(C(=O)Nc2ccc(F)cc2)cc1OC1CCCC1 | > 1000 | > 1000 | IC50 [6]: > 1000 µM |
| COc1ccc(C(=O)Nc2ccccc2Br)cc1OC1CCCC1 | 0.13 | > 1000 | IC50 [6]: > 1000 µM |
| COc1ccc(C(=O)Nc2c(Cl)cncc2Cl)cc1OC1CCCCC1 | 0.05 |  |  |
| COc1ccc(C(=O)Nc2ccncc2)cc1OC1CCCC1 | 0.8 |  |  |
| COc1ccc(C(=O)Nc2c(F)c(F)nc(F)c2F)cc1OC1CCCC1 | 0.55 |  |  |
| COc1ccc(C(=O)Nc2c(C)nsc2Br)cc1OC1CCCC1 | 0.5 |  |  |
| COc1ccc(C(=O)Nc2c(F)cccc2F)cc1OC | 0.9 |  |  |
| CCCCOc1cc(C(=O)Nc2c(Cl)cncc2Cl)ccc1OC | 0.008 |  | Duration (Cavia porcellus [1]): 34 min; Reduction (Cavia porcellus [1]): 52%; Reduction (Cavia porcellus [7]): 78%; IC50 (Cavia porcellus [2]): 0.48 µM; Duration (Cavia porcellus [8]): 32 min; IC50 (Phosphodiesterase 4 [4]): 0.0085 µM; IC50 (Phosphodiesterase 4 [5]): 0.0025 µM |
| COc1ccc(C(=O)Nc2nccs2)cc1OC1CCCC1 | 6.5 |  |  |
| CCCOc1cc(C(=O)Nc2c(F)cccc2F)ccc1OC | 1.6 |  |  |
| COc1ccc(C(=O)Nc2c(Cl)c(F)nc(F)c2Cl)cc1OC1CCCC1 | 0.02 |  |  |
| COc1ccc(C(=O)Nc2c(C)nsc2C)cc1OC1CCCC1 | 0.5 |  |  |
| COc1ccc(C(=O)Nc2c(Cl)ncnc2Cl)cc1OC1CCCC1 | 0.4 |  |  |
| COc1ccc(C(=O)Nc2c(Cl)cccc2Cl)cc1OC1CC2CCC1C2 (centres undefined) | 0.01 |  |  |
| CCCCOc1cc(C(=O)Nc2c(Br)cncc2Br)ccc1OC | 0.07 |  |  |

| SMILES | IC50 (Phosphodiesterase 4A) [µM] | IC50 [3] [µM] | further results |
| --- | --- | --- | --- |
| COc1ccc(C(=O)Nc2cccnc2)cc1OC1CCCC1 | 0.55 |  |  |
| COc1ccc(C(=O)Nc2ccccc2O)cc1OC1CCCC1 | 1.3 | > 200 | IC50 [6]: > 200 µM |
| COC(=O)c1ccccc1NC(=O)c1ccc(OC)c(OC2CCCC2)c1 | 3 | > 40 | IC50 [6]: > 40 µM |
| COc1ccc(C(=O)Nc2c(Cl)cncc2Cl)cc1OC1CCCC1 |  |  | Reduction (Cavia porcellus [9]): 36%; Reduction (Cavia porcellus [7]): 56%; Reduction (Cavia porcellus [10]): 78%; IC50 (Cavia porcellus [2]): 0.024 µM |
| COc1ccc(C(=O)Nc2ccccc2C)cc1OC1CCCC1 | 0.3 | > 1000 | IC50 [6]: > 1000 µM |
| COc1ccc(C(=O)Nc2ccccc2Cl)cc1OC(=O)C1CCCC1 | > 1000 |  |  |
| COc1ccc(C(=O)Nc2ccccc2C(F)(F)F)cc1OC1CCCC1 | 3.1 | > 1000 | IC50 [6]: > 1000 µM |
| COc1ccc(C(=O)Nc2ncccc2Cl)cc1OC1CCCC1 | 0.36 |  |  |
| CCCCOc1cc(C(=O)Nc2c(F)cccc2F)ccc1OC | 0.3 |  |  |
| COc1ccc(C(=O)Nc2cc(Cl)ccc2Cl)cc1OC1CCCC1 | 0.5 | > 200 |  |
| COc1ccc(C(=O)Nc2c(C)cncc2C)cc1OC1CCCC1 | 0.035 |  |  |
| COc1ccc(C(=O)Nc2cccc(Cl)c2Cl)cc1OC1CCCC1 | > 200 | > 200 | IC50 [6]: > 200 µM |
| COc1ccc(C(=O)Nc2c(F)cccc2F)cc1OC1CCCCC1 | 0.4 |  |  |
| COc1ccc(C(=O)Nc2c(F)cccc2Cl)cc1OC1CCCC1 | 0.24 | > 1000 | IC50 [6]: > 1000 µM |
| COc1ccc(C(=O)Nc2ccccc2Cl)cc1OC(C)=O | 70 |  |  |
| COc1ccc(C(=O)Nc2ccccc2C(C)=O)cc1OC1CCCC1 | 1.2 | > 40 |  |
| COc1ccc(C(=O)Nc2ccccc2C(=O)c2ccccc2)cc1OC1CCCC1 | 1.7 | > 40 | IC50 [6]: > 40 µM |
| COc1ccc(C(=S)Nc2ccccc2Cl)cc1OC1CCCC1 | 0.2 |  |  |
| COc1ccc(C(=O)Nc2c(Cl)c[n+]([O-])cc2Cl)cc1OC1CCCC1 | 0.002 |  | Duration (Cavia porcellus [1]): 39 min; Reduction (Cavia porcellus [1]): 54%; Duration (Cavia porcellus [10]): 18 min; Reduction (Cavia porcellus [10]): 45%; IC50 (Cavia porcellus [2]): 0.3 µM; IC50 (Phosphodiesterase 4 [4]): 0.0023 µM; IC50 (Phosphodiesterase 4 [5]): 0.002 µM |
| COc1ccc(C(=O)Nc2ccccc2[N+](=O)[O-])cc1OC1CCCC1 | 0.25 | > 200 |  |
| COc1ccc(C(=O)Nc2cnccn2)cc1OC1CCCC1 | 0.25 |  |  |
| COc1ccc(C(=O)Nc2ccc(Cl)cc2)cc1OC1CCCC1 | > 1000 | > 1000 | IC50 [6]: > 1000 µM |
| COc1ccc(C(=O)Nc2c(Cl)cccc2Cl)cc1OC1CCCC1 | 0.023 | > 1000 | Duration (Cavia porcellus [1]): 34 min; Reduction (Cavia porcellus [1]): 48%; Reduction (Cavia porcellus [7]): 55%; IC50 (Cavia porcellus [2]): 0.53 µM; Duration (Cavia porcellus [8]): 30 min; IC50 (Phosphodiesterase 4 [4]): 0.023 µM; IC50 (Phosphodiesterase 4 [5]): 0.005 µM |
| COc1ccc(C(=O)Nc2ccccc2Cl)cc1OC | 0.65 |  |  |

| SMILES | IC50 (Phosphodiesterase 4A) [µM] | IC50 [3] [µM] | further results |
| --- | --- | --- | --- |
| COc1ccc(C(=O)Nc2c(F)cccc2F)cc1 | 37 |  |  |
| COc1ccc(C(=O)Nc2ccccc2C#N)cc1OC1CCCC1 | 2.5 | 9.5 |  |
| COc1ccc(C(=O)Nc2c(Br)cccc2Br)cc1OC1CCCC1 | 0.4 | > 1000 |  |
| O=C(Nc1c(F)cccc1F)c1cccc(OC2CCCC2)c1 | 15 |  |  |
| COc1ccc(C(=O)Nc2c(Br)cncc2Br)cc1OC1CCCC1 | 0.007 |  |  |
| COc1ccc(C(=O)Nc2ccccc2)cc1OC1CCCC1 | 2.6 | > 1000 | Reduction (Cavia porcellus [7]): 32%; IC50 (Cavia porcellus [2]): > 10 µM; Duration (Cavia porcellus [8]): 6 min; IC50 (Phosphodiesterase 4 [4]): 2.566 µM; IC50 (Phosphodiesterase 4 [5]): 0.145 µM |
| COc1ccc(C(=O)Nc2ccccc2Cl)cc1OC(=O)C(C)(C)C | > 1000 |  |  |
| COc1ccc(C(=O)Nc2c(F)cccc2F)cc1OC1CCCC1 | 0.07 | > 1000 | Duration (Cavia porcellus [1]): 18 min; Reduction (Cavia porcellus [1]): 29%; Reduction (Cavia porcellus [7]): 54%; IC50 (Cavia porcellus [2]): 0.58 µM; Duration (Cavia porcellus [8]): 48 min; IC50 (Phosphodiesterase 4 [4]): 0.066 µM; IC50 (Phosphodiesterase 4 [5]): 0.018 µM; IC50 [6]: > 1000 µM |
| COc1ccc(C(=O)Nc2c(F)c(F)nc(F)c2Cl)cc1OC1CCCC1 | 0.1 |  |  |
| COc1ccc(C(=O)Nc2c(C)nsc2C#N)cc1OC1CCCC1 | 0.2 |  |  |
| COc1ccc(C(=O)Nc2ccccc2F)cc1OC1CCCC1 | 10.7 | > 1000 | IC50 [6]: > 1000 µM |
| COc1ccc(C(=O)Nc2c(F)cnc(F)c2F)cc1OC1CCCC1 | 0.085 |  |  |
| COc1ccc(C(=O)Nc2cccc(C)c2)cc1OC1CCCC1 | 1 | > 200 |  |
| COc1ccc(C(=O)Nc2ccc(C)cc2)cc1OC1CCCC1 | > 200 | > 200 | IC50 [6]: > 200 µM |
| COc1ccc(C(=O)Nc2ccccc2SC)cc1OC1CCCC1 | 1.2 | > 200 | IC50 [6]: > 200 µM |
| COc1ccc(C(=O)Nc2c(Cl)cncc2Cl)cc1OC | 0.1 |  |  |
| COc1ccc(C(=O)Nc2cnccc2Cl)cc1OC1CCCC1 | 0.12 |  |  |
| COc1ccc(C(=O)Nc2cccc(Cl)c2)cc1OC1CCCC1 | 1.3 | > 40 | IC50 [6]: > 40 µM |
| COc1ccc(C(=O)Nc2ncccn2)cc1OC1CCCC1 | 3.5 |  |  |
| COc1ccc(C(=O)Nc2c(C)noc2C)cc1OC1CCCC1 | 0.45 |  |  |
| COc1ccc(C(=O)Nc2c(Cl)cncc2Cl)cc1OC1CC2CCC1C2 (racemic) | 0.001 |  | Duration (Cavia porcellus [1]): 59 min; Reduction (Cavia porcellus [1]): 80%; Duration (Cavia porcellus [10]): 29 min; Reduction (Cavia porcellus [10]): 35%; IC50 (Cavia porcellus [2]): 0.022 µM; IC50 (Phosphodiesterase 4 [4]): 0.0014 µM; IC50 (Phosphodiesterase 4 [5]): 0.0005 µM |
| COc1ccc(C(=O)Nc2c(Cl)cncc2Cl)cc1OC1CC2CCC1C2 (stereo in doubt; (+)16g) | 0.001 |  |  |
| COc1ccc(C(=O)Nc2c(Cl)cncc2Cl)cc1OC1CC2CCC1C2 (stereo in doubt; (-)16f) | 0.001 |  |  |
| COc1ccc(C2CNC(=O)C2)cc1OC1CCCC1 (centres undefined) [ROLIPRAM] |  |  | Duration (Cavia porcellus [9]): 15 min; Reduction (Cavia porcellus [9]): 15%; Duration (Cavia porcellus [7]): 29 min; Reduction (Cavia porcellus [7]): 48%; Duration (Cavia porcellus [10]): 38 min; Reduction (Cavia porcellus [10]): 58%; IC50 (Cavia porcellus [2]): 0.16 µM |
